# Experiments:
# [1] = Area under the curve was evaluated by plasma concentration and time curve in normal rat after oral dosing of 300 uM/kg; format: ADME, organism-based
# Procedure, shortened: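 Normal Sprague-Dawley rats, single oral dose of 300 µmol/kg in 0.5% carboxymethylcellulose/0.2% Tween-80 in water, N = 5/group. Tail-tip blood taken at 2, 4, 7, 8, 24, 36 and 48 h postdose and centrifuged. Plasma AUC0-48h of active metabolite 3.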
# [2] = Percent control of beta-hydroxybutyrate in normal 18 hr-fasted rat model dosed at 100 umol/Kg; format: functional
# Procedure, shortened: (§1)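 Male Sprague-Dawley rats fasted 18 h, single oral dose of 100 µmol/kg in 0.5% carboxymethylcellulose/0.2% Tween-80 in water, or vehicle alone, N = 5/group. Serum glucose and β-hydroxybutyrate measured in cardiac-puncture blood at 3 h postdose. Expressed as percent of vehicle control; Student's t-test.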
# [3] = Percent control of glucose in normal 18 hr-fasted rat model dosed at 100 umol/Kg; format: functional; procedure, shortened: as §1
# Rattus norvegicus [4] = assay: Percent efficacy (reduction in blood glucose) at 70 umol/kg in STZ diabetic rats after 11.25 days.; format: functional
# Procedure, shortened: (§2)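 Sprague-Dawley rats on a high-fat diet made diabetic with STZ 40 mg/kg i.v. (tail vein). Selected by blood glucose >200 mg/dL at day 5 and by an 18 h fast plus oral dextrose load (1.35 g/kg). Dosed orally once daily for 11 days, 70 µmol/kg in CMC/Tween-80 vehicle, N = 9/group. Food removed during the 0–6 h window. Tail-tip glucose at 6 h postdose on days 8 and 11, expressed as percent efficacy (100% = 60 mg/dL).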
# Rattus norvegicus [5] = assay: Percent efficacy (reduction in blood glucose) at 70 umol/kg in STZ diabetic rats after 8.25 days.; format: functional; procedure, shortened: as §2
# Rattus norvegicus [6] = species: Rattus norvegicus; assay: Effective dose of the compound.; format: functional
# Rattus norvegicus [7] = species: Rattus norvegicus; assay: Effective dose against beta- Hydroxybutyrate in Normal 18 hr-fasted rat model; format: functional
# Rattus norvegicus [8] = assay: Percent change in body weight in a 28-day safety study in normal Sprague-Dawley rats at 380 uM/kg/day.; format: functional
# Procedure, shortened: (§3)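 28-day safety study in normal Sprague-Dawley rats dosed daily at 380, 550 or 700 µmol/kg/day. Body weight given as percent of control. Organ weight calculated as [organ/body weight (treated)]/[organ/body weight (control)]. Significance reported at p < 0.05 and p < 0.01.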
# Rattus norvegicus [9] = assay: Percent change in heart weight in a 28-day safety study in normal Sprague-Dawley rats at 380 uM/kg/day.; format: functional; procedure, shortened: as §3
# Rattus norvegicus [10] = assay: Percent change in liver weight in a 28-day safety study in normal Sprague-Dawley rats at 380 uM/kg/day.; format: functional; procedure, shortened: as §3
# Rattus norvegicus [11] = assay: Percent change in testes weight in a 28-day safety study in normal Sprague-Dawley rats at 380 uM/kg/day.; format: functional, Testis; procedure, shortened: as §3
# Rattus norvegicus [12] = assay: Percent change in testes weight in a 28-day safety study in normal Sprague-Dawley rats at 380,550, and 700 uM/kg/day.; format: functional, Testis; procedure, shortened: as §3
# Rattus norvegicus [13] = assay: Percent change in heart weight in a 28-day safety study in normal Sprague-Dawley rats at 550 uM/kg/day.; format: functional; procedure, shortened: as §3
# Rattus norvegicus [14] = assay: Percent change in liver weight in a 28-day safety study in normal Sprague-Dawley rats at 550 uM/kg/day.; format: functional; procedure, shortened: as §3
# Rattus norvegicus [15] = assay: Percent change in testes weight in a 28-day safety study in normal Sprague-Dawley rats at 700 uM/kg/day.; format: functional, Testis; procedure, shortened: as §3
# Rattus norvegicus [16] = assay: Percent change in body weight in a 28-day safety study in normal Sprague-Dawley rats at 700 uM/kg/day.; format: functional; procedure, shortened: as §3
# Rattus norvegicus [17] = assay: Percent change in heart weight in a28-day safety study in normal Sprague-Dawley rats at 700 uM/kg/day.; format: functional; procedure, shortened: as §3
# Rattus norvegicus [18] = assay: Percent change in liver weight in a 28-day safety study in normal Sprague-Dawley rats at 700 uM/kg/day.; format: functional; procedure, shortened: as §3
Compound,AUC [1],Control [2],Control [3],Efficacy (Rattus norvegicus [4]),Efficacy (Rattus norvegicus [5]),other results
CC(C)(C)C(=O)c1ccc(C(=O)OCC(O)CO)cc1 (stereo not drawn),1450 µg·h/mL,<13.6%,<56.1%,<55.1%,41.6%,–
CC(C)(C)C(O)c1ccc(C(=O)OCC(COC(=O)c2ccc(C(O)C(C)(C)C)cc2)OC(=O)c2ccc(C(O)C(C)(C)C)cc2)cc1 (stereo not drawn),1160 µg·h/mL,<32.5%,<57%,<61%,49.8%,–
CC(C)(C)C(=O)c1ccc(C(=O)OCC(CO)(CO)COC(=O)c2ccc(C(=O)C(C)(C)C)cc2)cc1,–,<14.3%,<68.9%,–,–,ED50 (Rattus norvegicus [6]): 3.4 mg/kg/day
CCCCCCCCCCCCCCCC(=O)OC(CO)COC(=O)c1ccc(C(=O)C(C)(C)C)cc1 (stereo not drawn),645 µg·h/mL,<22.7%,<60.7%,<64.5%,<69.8%,–
COCC(COC)OC(=O)c1ccc(C(=O)C(C)(C)C)cc1,1130 µg·h/mL,<15.5%,<69.4%,54.9%,<75.8%,–
CC(C)(C)C(=O)c1ccc(COCC(COCc2ccc(C(=O)C(C)(C)C)cc2)OCc2ccc(C(=O)C(C)(C)C)cc2)cc1,–,<19.6%,74.1%,3.8%,25.9%,–
CCCCCCCCCCCCCCCC(=O)OCC(COCc1ccc(C(=O)C(C)(C)C)cc1)OC(=O)CCCCCCCCCCCCCCC (stereo not drawn),–,<31.2%,97.8%,-46.4%,0.4%,–
CCCCCCCCCCCCCCCC(=O)OCC(COC(=O)CCCCCCCCCCCCCCC)OC(=O)c1ccc(C(=O)C(C)(C)C)cc1,885 µg·h/mL,<23.6%,<60.7%,<84.7%,62.5%,–
CCCCCCCC/C=C/CCCCCCCC(=O)OCC(COCc1ccc(C(=O)C(C)(C)C)cc1)OC(=O)CCCCCCC/C=C/CCCCCCCC (stereo not drawn),–,<20.7%,95.1%,21.8%,9.5%,–
CC(C)(C)C(=O)c1ccc(C(=O)OC(CO)CO)cc1,1480 µg·h/mL,<10.9%,<59.3%,<88.1%,<67.4%,–
CCCCCCCCOCC(COCCCCCCCC)OC(=O)c1ccc(C(=O)C(C)(C)C)cc1,–,<20.1%,<82.9%,–,–,–
CC(C)(C)C(=O)c1ccc(COCC2(COCc3ccc(C(=O)C(C)(C)C)cc3)CCCO2)cc1,–,<12.7%,<78.1%,40.1%,45.6%,–
CC(C)(C)C(=O)c1ccc(COCC(O)CO)cc1 (stereo not drawn),–,<33.5%,77.6%,4.3%,5.7%,–
CC(C)(C)C(=O)c1ccc(C(=O)OCC(COC(=O)c2ccc(C(=O)C(C)(C)C)cc2)OC(=O)c2ccc(C(=O)C(C)(C)C)cc2)cc1,128 µg·h/mL,<22.9%,82.2%,<103.6%,<103.7%,ED50 (Rattus norvegicus [7]): 88 mg/kg/day; Change (Rattus norvegicus [8]): 95%; Change (Rattus norvegicus [9]): 101%; Change (Rattus norvegicus [10]): <113%; Change (Rattus norvegicus [11]): 102%
CC(C)(C)C(=O)c1ccc(COCc2ccc(COCc3ccc(C(=O)C(C)(C)C)cc3)o2)cc1,–,<17.3%,<79.7%,-3.9%,6.2%,–
CC(C)(C)C(=O)c1ccc(C(=O)OCCC(COC(=O)c2ccc(C(=O)C(C)(C)C)cc2)COC(=O)c2ccc(C(=O)C(C)(C)C)cc2)cc1,–,<28.8%,98.6%,–,–,ED50 (Rattus norvegicus [7]): 96.2 mg/kg/day; Change (Rattus norvegicus [12]): 100%; Change (Rattus norvegicus [13]): 100%; Change (Rattus norvegicus [14]): 101%
CC(C)(C)C(=O)c1ccc(CSCCSCc2ccc(C(=O)C(C)(C)C)cc2)cc1,–,82.6%,79.7%,–,–,–
CCCCCCCCCCCCCCCC(=O)OCC(COC(=O)CCCCCCCCCCCCCCC)OC(=O)CCc1ccc(C(=O)C(C)(C)C)cc1,930 µg·h/mL,<24.6%,<71.6%,<97.5%,<84%,–
CCCCCCCCCCCCCCCC(=O)OCC(COC(=O)CCCCCCCCCCCCCCC)OCc1ccc(C(=O)C(C)(C)C)cc1,92 µg·h/mL,<57.2%,111.6%,35.5%,24.8%,ED50 (Rattus norvegicus [7]): 127 mg/kg/day
Cc1ccc(C2(C(C)(C)C)OCCO2)cc1,1510 µg·h/mL,<12%,<58%,<64%,<52%,Change (Rattus norvegicus [15]): <46%; Change (Rattus norvegicus [16]): <76%; Change (Rattus norvegicus [17]): 92%; Change (Rattus norvegicus [18]): 215%
CCCCCCCCCCCCCCCC(=O)OCC(COC(=O)c1ccc(C(=O)C(C)(C)C)cc1)OC(=O)CCCCCCCCCCCCCCC (stereo not drawn),1460 µg·h/mL,<20.5%,<63%,<90.2%,<75.7%,–
CC(C)(C)C(=O)c1ccc(CSCc2ccccc2)cc1,–,59.5%,68.9%,–,–,–
CC(C)(C)C(=O)c1ccc(COC/C=C/COCc2ccc(C(=O)C(C)(C)C)cc2)cc1,–,<15%,88.1%,-5.3%,1.4%,–
CC(C)(C)C(=O)c1ccc(COCc2cccc(COCc3ccc(C(=O)C(C)(C)C)cc3)n2)cc1,–,<32.5%,98.2%,-6.8%,18.2%,–
CC(C)(C)C(=O)c1ccc(C(=O)OCC(COC(=O)c2ccc(C(=O)C(C)(C)C)cc2)(COC(=O)c2ccc(C(=O)C(C)(C)C)cc2)COC(=O)c2ccc(C(=O)C(C)(C)C)cc2)cc1,–,96.2%,109.4%,–,–,–
CC(C)(C)C(=O)c1ccc(C(=O)OCC(O)COC(=O)c2ccc(C(=O)C(C)(C)C)cc2)cc1,1780 µg·h/mL,<11.9%,<58.4%,<111.1%,<99.5%,–
CC(C)(C)C(=O)c1ccc(COCCN2CCOCC2)cc1,–,<23.8%,98.2%,-5.9%,<-13.1%,–

# From ChEMBL document CHEMBL1134343, “Reduction in glucose levels in STZ diabetic rats by 4-(2,2-dimethyl-1-oxopropyl)benzoic acid: a prodrug approach for targeting the liver” (J Med Chem, 2001)
